Reference: ChEMBL document CHEMBL1154621, “Structure-based design of DevR inhibitor active against nonreplicating Mycobacterium tuberculosis” (J Med Chem, 2009)
Active and inactive are the calls of the source. No cut-off for these calls is given here.

How the values were obtained:
[1] = molecular target: T1, DNA-binding transcriptional activator DevR/DosR (Mycobacterium tuberculosis, UniProt P9WMF9); assay: Inhibition of DevR region-dependent Rv3134c promoter activity in Mycobacterium tuberculosis H37Rv after 48 hrs by GFP reporter gene assay
Method in brief: (§1)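 H37Rv carrying DevR-regulated promoter-gfp plasmids, grown in Dubos/Tween/ADC medium to OD595 ~0.4 and diluted to OD ~0.05. Exposed to 2-fold serial compound dilutions from DMSO stocks for 48 h at 37 °C. Fluorescence corrected for vector and compound background. Percent inhibition = [1 - RFUcompound/RFUDMSO] × 100; mean ± SD of three experiments, each in triplicate wells.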

[2] = molecular target: T1, DNA-binding transcriptional activator DevR/DosR; assay: Inhibition of Mycobacterium tuberculosis phosphorylated DevR binding to fdxA promoter DNA after 10 mins by EMSA
Method in brief: (§2)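 N-terminal GST-tagged DevR was phosphorylated with acetyl phosphate; DevR~P (1 μM final) was preincubated 10 min at 30 °C with or without compound. ~2 ng 32P end-labelled fdxA promoter PCR probe was added and incubated 30 min on ice in binding buffer. Complexes resolved by gel electrophoresis.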

[3] = test system: Mycobacterium tuberculosis; assay: Antimycobacterial activity against 30 day old non-replicating dormant cultures of Mycobacterium tuberculosis H37Rv assessed as reduction of bacterial viability at 131 ug/mL measured after 11 days by resazurin reduction assay; assay type: functional, organism-based
Method in brief: (§3)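 H37Rv grown in Dubos medium to OD595 ~0.4, diluted to OD595 0.003; 2 mL aliquots held static in sealed 4 mL tubes for 30 days until hypoxic. Compounds added to these dormant cultures for a further 11 days. Metronidazole and isoniazid were controls. Read by CFU plating of aliquots, then resazurin 0.02% plus Tween-80 20% injected, overnight incubation, resazurin reduction (HyRRA).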

[4] = test system: Mycobacterium tuberculosis; assay: Inhibition of constitutive sigA promoter activity in Mycobacterium tuberculosis H37Rv; assay type: functional, organism-based
Method in brief: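 Strains carrying Rv3134c or sigA promoter-gfp were grown in 7H9/Tween/ADC to OD595 ~0.40. Washed twice with PBS, resuspended in PBS (starved) or medium, and diluted to OD595 ~0.02. 1 mL aliquots incubated; 200 μL samples taken weekly to measure GFP fluorescence.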

[5] = test system: Mycobacterium tuberculosis; assay: Antimycobacterial activity against aerobic Mycobacterium tuberculosis H37Rv by resazurin reduction based REMA assay; assay type: functional, organism-based
Method in brief: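 Aerobic H37Rv exposed to compounds in triplicate cultures for 7 days. Then 0.02% resazurin and 20% Tween-80 added; after 48 h, blue-to-pink colour change read, with fluorescence at excitation 530 nm, emission 590 nm.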

[6] = test system: Mycobacterium tuberculosis; assay: Antimycobacterial activity against hypoxic dormant cultures of Mycobacterium tuberculosis H37Rv assessed as revival of bacterial viability at 131 ug/mL administered on day 0 into hypoxic tubes measured after 30 days under hypoxic conditions by resazurin reduction assay; assay type: functional, organism-based
Method in brief: (§4)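 Hypoxic cultures were pelleted at 11000g at the end of exposure (30 days if compound was given on day 0, 41 days if given on day 30). Washed and resuspended in 4 mL 7H9 with 5% OADC and 0.1% Tween-80. Grown aerobically at 190 rpm, 37 °C. Aliquots taken every 5 days; recovery read by resazurin reduction and OD595, scored 1-40 with day 0 = 1.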

[7] = molecular target: DNA-binding transcriptional activator DevR/DosR (Mycobacterium tuberculosis) (UniProt P9WMF9); assay: Inhibition of Mycobacterium tuberculosis phosphorylated DevR binding to fdxA promoter DNA at 250 uM after 10 mins by EMSA; method in brief: as §2
[8] = test system: Mycobacterium tuberculosis; assay: Antimycobacterial activity against hypoxic dormant cultures of Mycobacterium tuberculosis H37Rv assessed as reduction of bacterial viability at 131 ug/mL administered on day 0 into hypoxic tubes measured after 30 days by resazurin reduction assay; assay type: functional
Method in brief: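 H37Rv in Dubos medium at OD595 0.003; 2 mL aliquots in sealed 4 mL tubes held static, compound injected on day 0. Incubated until methylene blue decolorized (anaerobiosis, ~30 days). CFU plating of aliquots, then resazurin 0.02% and Tween-80 20% injected, overnight incubation, viability by resazurin reduction (HyRRA). DMSO control matched.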

[9] = molecular target: DNA-binding protein HupB (Mycobacterium tuberculosis (strain ATCC 25177 / H37Ra)) (UniProt A5U6Z7); assay: Inhibition of Mycobacterium tuberculosis HupB binding to fdxA promoter DNA at 500 uM by EMSA
Method in brief: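 Purified HupB protein incubated with compound, then ~2 ng 32P-labelled fdxA promoter probe added for 30 min on ice in binding buffer. Complexes resolved by gel shift electrophoresis against positive and negative controls.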

[10] = molecular target: DNA-binding transcriptional activator DevR/DosR (Mycobacterium tuberculosis) (UniProt P9WMF9); assay: Inhibition of Mycobacterium tuberculosis phosphorylated DevR binding to fdxA promoter DNA added before DevR phosphorylation by EMSA
[11] = molecular target: DNA-binding transcriptional activator DevR/DosR (Mycobacterium tuberculosis) (UniProt P9WMF9); assay: Inhibition of Mycobacterium tuberculosis phosphorylated DevR binding to fdxA promoter DNA added after DevR phosphorylation by EMSA
[12] = molecular target: DNA-binding transcriptional activator DevR/DosR (Mycobacterium tuberculosis) (UniProt P9WMF9); assay: Inhibition of DevR region-dependent Rv3134c promoter activity in Mycobacterium tuberculosis H37Rv at 250 uM after 48 hrs by GFP reporter gene assay; method in brief: as §1
[13] = test system: Mycobacterium tuberculosis; assay: Antimycobacterial activity against nutrient starvation-induced dormant Mycobacterium tuberculosis H37Rv expressing Rv3134c/sigA promoter driven GFP reporter genes; assay type: functional, organism-based
[14] = molecular target: T1, DNA-binding transcriptional activator DevR/DosR; assay: Inhibition of DevR region-dependent hspX promoter activity in Mycobacterium tuberculosis H37Rv after 48 hrs by GFP reporter gene assay; method in brief: as §1
[15] = molecular target: T1, DNA-binding transcriptional activator DevR/DosR; assay: Inhibition of DevR region-dependent narK2 promoter activity in Mycobacterium tuberculosis H37Rv after 48 hrs by GFP reporter gene assay; method in brief: as §1
[16] = test system: Mycobacterium tuberculosis; assay: Antimycobacterial activity against 30 day old non-replicating dormant cultures of Mycobacterium tuberculosis H37Rv assessed as revival of bacterial viability at 131 ug/mL exposed for 11 days measured after 30 days post exposure by resazurin reduction assay; assay type: functional, organism-based; method in brief: as §4
[17] = test system: Mycobacterium tuberculosis; assay: Antimycobacterial activity against 30 day old non-replicating dormant cultures of Mycobacterium tuberculosis H37Rv assessed as reduction of bacterial viability measured after 11 days by resazurin reduction assay; assay type: functional, organism-based; method in brief: as §3
[18] = test system: Mycobacterium tuberculosis; assay: Antimycobacterial activity against 30 day old non-replicating dormant cultures of Mycobacterium tuberculosis H37Rv assessed as revival of bacterial viability exposed for 11 days measured after 30 days post exposure by resazurin reduction assay; assay type: functional, organism-based; method in brief: as §4
[19] = molecular target: DNA-binding transcriptional activator DevR/DosR (Mycobacterium tuberculosis) (UniProt P9WMF9); assay: Inhibition of Mycobacterium tuberculosis phosphorylated DevR binding to fdxA promoter DNA at 500 uM after 10 mins by EMSA; method in brief: as §2

Sequence of DNA-binding transcriptional activator DevR/DosR (Mycobacterium tuberculosis) (P9WMF9 whole entry): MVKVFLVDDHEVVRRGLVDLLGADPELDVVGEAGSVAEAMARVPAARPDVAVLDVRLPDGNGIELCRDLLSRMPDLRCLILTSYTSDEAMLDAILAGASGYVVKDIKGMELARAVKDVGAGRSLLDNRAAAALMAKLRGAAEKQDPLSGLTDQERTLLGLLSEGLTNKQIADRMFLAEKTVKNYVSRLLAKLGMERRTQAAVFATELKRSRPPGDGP
T1 sequence (P9WMF9 whole entry): as above
Sequence of DNA-binding protein HupB (Mycobacterium tuberculosis (strain ATCC 25177 / H37Ra)) (A5U6Z7 whole entry): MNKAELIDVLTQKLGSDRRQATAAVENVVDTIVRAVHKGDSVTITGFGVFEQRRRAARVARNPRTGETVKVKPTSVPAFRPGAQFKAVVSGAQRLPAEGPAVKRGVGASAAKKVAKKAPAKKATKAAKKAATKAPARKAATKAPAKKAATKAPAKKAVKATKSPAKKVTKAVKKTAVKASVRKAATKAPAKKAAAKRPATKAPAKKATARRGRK

| SMILES | IC50 [1] | IC50 [2] | Activity [4] | IC50 ([1]; read-out: IC50 (converted)) [µM] | inhibition [12] [%] | IC50 ([2]; read-out: IC50 (converted)) [µM] | also measured |
| --- | --- | --- | --- | --- | --- | --- | --- |
| COc1cc(Br)cc(/C=C2/SC(Nc3cccc(C(=O)O)c3)=NC2=O)c1O | Not Active | Not Active |  |  |  |  |  |
| COC(=O)c1ccc(Cl)c(NC(=O)c2ccc(CN3CCOCC3)cc2)c1 | Not Active | Not Active |  |  |  |  |  |
| COc1cc(NC(=O)c2ccc(-c3cc4ccccc4oc3=O)cc2)ccc1NC(=O)c1ccccc1Cl |  |  | inactive | 125 | 50 | < 49.9 | Activity [3]: inactive; Activity [5]: inactive; Activity [6]: Active; Activity [7]: Active; Activity [8]: >99%; Activity [9]: inactive; Activity [10]: Active; Activity [11]: Active; Activity [13]: inactive; IC50 [14]: < 125 µM; IC50 [15]: < 125 µM; Activity [16]: inactive |
| COc1cc(C(=O)NCC(=O)NN)cc(OC)c1OC | Not Active | Not Active |  |  |  |  |  |
| O=C(NCc1ccccc1)c1ccccc1NS(=O)(=O)c1ccc2c(c1)OCCO2 | Not Active | Not Active |  |  |  |  |  |
| NNC(=O)c1ccncc1 |  |  |  |  |  |  | Activity [17]: inactive; Activity [18]: inactive |
| O=c1[nH]cc(/N=C/c2cc([N+](=O)[O-])ccc2O)c(=O)[nH]1 | Not Active | Not Active |  |  |  |  |  |
| COc1cc(NC(=O)c2cc3ccccc3o2)ccc1NC(=O)c1ccccc1Cl |  |  | Active | 300 | 30 | 200 | Activity [7]: Active |
| Cc1ncc([N+](=O)[O-])n1CCO |  |  |  |  |  |  | Activity [17]: Active; Activity [18]: Active |
| COc1cc(NC(=O)CCc2ccc(OCc3ccc(Cl)cc3)c(OC)c2)c(OC)cc1Cl |  |  | Active | 249 | 50 | 295 | Activity [7]: Active |
| Nc1nc2c(nc(Br)n2[C@H]2O[C@H](CO)[C@@H](O)[C@@H]2O)c(=O)[nH]1 | Not Active | Not Active |  |  |  |  |  |
| C=CCc1cc(/C=C2\NC(=O)N(c3ccccc3F)C2=O)cc(OCC)c1O |  |  | Active | 311 | 30 | 259 | inhibition [19]: 100% |
| Cc1cc(=O)[nH]c2sc(C(=O)c3ccc(Br)cc3)c(N)c12 | Not Active | Not Active |  |  |  |  |  |
